# C2C12 statin – suppressors of statin myotoxicity in C2C12 myotubes, primary screen, cell-based, single point, plate reader | C2C12 myotubes + simvastatin, ATP luminescence, 48 h; scaled: DMSO 0, geranylgeraniol control 100 | hit rate 0.78% among 330,000 | rescue of ATP level, % at 7.49 µM | AID 602340, 2012;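 active means mean ATP rescue above about 67%, or every replicate alone reaching that limit, limit read from the data, passing the limit was not always enough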;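 further: myotubes were challenged with 10 µM simvastatin during compound exposure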
# Cneo AK release – Cryptococcus neoformans cell lysis inducers, primary screen, AK release luminescence, single concentration | C. neoformans lysis, adenylate kinase release luminescence, 4 h; normalised: neutral wells 0, clomiphene wells 100 | lysis activity, % at 15 µM | hit rate 0.2% among 360,000 | AID 651654, 2012;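 active means mean lysis activity across replicates of at least 80%, whatever share of replicates individually reach that level; inactive means mean lysis activity below 80%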
#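 Material – log-phase Cryptococcus neoformans yeast cells · Input – 5 × 10^6 yeast cells/mL · Medium – fresh YPD growth medium · Doses – single compound concentration per well · Timing – static 4 h at 37 °C with compound, 1 h detection · Detection – adenylate kinase release luminescence · Read-out – signal increase indicating cell lysis · Control set – Clomiphene as positive lysis control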
# SUMO Mot1 rescue – yeast Mot1-301 growth rescue at high temperature, primary screen, SUMOylation pathway inhibitor project, S. cerevisiae, ATP luminescence, 38.5C | S. cerevisiae Mot1-301 growth rescue; percent above DMSO median, 100 means doubled | growth rescue, % at 18.8 µM | hit rate 1% among 320,000 | AID 2716, 2010;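 active means every valid replicate shows activation above 250% relative to neutral control wells; inactive means the rest, any valid replicate at or below 250%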;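 further: OY570 slx delta 5 strain wells were the positive control but not used for scaling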
# Efflux pump mplx – inhibitors of Candida efflux pumps in yeast, primary screen, S. cerevisiae, Nile Red, multiplex | S. cerevisiae Candida pump triplex | hit rate 0.44% among 330,000 | inhibition, % at 10 µM | AID 485275, 2010;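 active means plate passing quality check with inhibition over a set limit, or well fluorescence over plate mean plus 4 SD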;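 further: Nile Red retained in pooled yeast measured as flow cytometry median fluorescence; 0% = buffer negative control and 100% = Enniatin B positive control; higher means more Nile Red kept so more efflux inhibition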
# * hit, by the source's call; i = inactive; . = no result given. Compounds with a hit are over-represented: about 1.8% of the library has one in this group of screens.
SMILES,C2C12 statin,Cneo AK release,SUMO Mot1 rescue,Efflux pump mplx
CCC(C)n1c(O)c(C=NCCc2ccccc2)c(=O)[nH]c1=S (configuration not stated),4.6,-1.9,1.9,-0.1
Cn1cc(CCC(=O)N2CCC3(CC2)OCCO3)c2ccccc21,111.7*,0.6,-9.9,0.0
COc1ccccc1C1=NCc2nnc(C)n2-c2ccc(Cl)cc21,.,.,-11.3,0.4
CN(c1ccc(O)cc1)c1ccc([N+](=O)[O-])c2nonc12,116.9*,1.9,.,.
COc1ccc(CC2(CCc3ccncc3)C(=O)NC(=O)NC2=O)c(OC)c1,.,.,281.4*,0.0
O=c1[nH]c(CN2CC=C(c3ccccc3)CC2)nc2cc(C(F)(F)F)ccc12,-0.7,87.7*,3.4,0.2
Cc1cccc(N=Cc2c(O)n(-c3ccccc3C)c(=O)[nH]c2=O)c1,-48.1,1.3,280.5*,0.0
O=c1[nH]c(=S)n(C2CC2)c(O)c1/C=N/Nc1ccccc1,.,5.4,282.1*,-0.3
Clc1ccc2c(c1)C(c1ccccc1Cl)=NCc1nnc(N3CCN(CCSc4ccccc4)CC3)n1-2,62.8,3.5,239.7,0.2
Clc1ccc2c(c1)C(c1ccccc1Cl)=NCc1nnc(N3CCN(CCOc4ccccc4)CC3)n1-2,.,1.0,345.6*,-0.2
CCN(CC)C(=O)c1ccc2c(c1)C1C=CCC1C(C(=O)O)N2 (configuration not stated),124.8*,-0.9,98.1,0.1
Cn1c(=O)cc(OCCCC(=O)N2CCC3(CC2)OCCO3)c2ccccc21,.,-2.2,48.7,0.1
O=[N+]([O-])c1ccc(N2CCCCCC2)c2nonc12,0.2,-0.1,6.3,0.1
COC(=O)[C@@H]1[C@@H](CO)[C@@H]2Cn3c(ccc(C4=CCCCC4)c3=O)[C@H]1N2Cc1ccccn1,-20.8,4.2,.,.
O=C(c1ccc(Cl)cc1)C1CCCN(Cc2ccc3ncccc3c2)C1 (configuration not stated),4.4,-6.0,257.8*,-0.1
N#CC12CC(=O)N1Cc1cnnn1-c1ccccc12 (configuration not stated),-3.1,1.1,.,.
O=C(Cc1ccccn1)N1CCCCN2[C@H](CO)[C@H](c3ccc(-c4ccccc4)cc3)[C@H]2C1,.,-1.5,.,.
O=c1[nH]c(=O)n(CCC2=CCCCC2)c(O)c1/C=N/Nc1ccccc1,.,.,291.4*,-0.1
CCN(CC)C(=O)c1ccc2c(c1)C1C(Cl)C(Sc3ccccc3[N+](=O)[O-])CC1C(C(=O)O)N2 (configuration not stated),.,.,-17.5,0.0
O=[N+]([O-])c1cc(F)c(N2CCCCC2)cc1Br,.,0.4,48.0,-0.1
CN(CC1COc2ccccc2O1)c1nc(-c2cccnc2)nc2ccccc12 (configuration not stated),107.7*,12.6,-0.2,0.3
C=COCCn1c(C)c(C(C)=O)c2cc(O)ccc21,113.4*,-0.1,-0.2,0.0
CCc1ccc(C(=O)C23CN4CN(CN(C4)C2)C3)cc1,9.3,1.9,351.2*,0.0
C/C(=N\NC(=O)c1ccncc1)c1c(O)[nH]c(=O)[nH]c1=O,.,.,-13.1,.
CC(C)(C)C(=O)O[C@H]1CC[C@@]2(C)C(=CC(=O)C3C2CC[C@]2(C)C(=O)CCC32)C1 (some centres not stated),2.9,-0.7,13.9,0.1
SMILES,C2C12 statin,Cneo AK release,SUMO Mot1 rescue,Efflux pump mplx
COc1ccc(Cn2c(O)c(C=Nc3c(C)n(C)n(-c4ccccc4)c3=O)c(=O)[nH]c2=O)cc1,.,.,i,0.4
O=C(NC1(C(F)(F)F)Oc2ccccc2O1)N1CCC2(CC1)OCCO2,101.4*,-0.4,-18.5,0.0
COc1ccc(C2=NCc3nnc(C)n3-c3ccc(Cl)cc32)cc1Cl,98.1*,2.7,266.2,0.3
COc1ccc(C(=O)C23CN4CN(CN(C4)C2)C3)cc1,-5.9,-2.5,-4.5,-0.1
N=c1n(CCO)c2ccccc2n1Cc1ccccc1,85.8*,-5.1,24.8,-0.2
CC(C)(C)n1cc(C(=O)c2ccc3ccccc3c2O)cn1,.,.,-15.9,-0.3
CC(=O)c1c(C)n(CCCOC(C)C)c2ccc(O)cc12,25.3,.,-9.2,0.0
CC(=O)O[C@H]1CC[C@@]2(C)C(=CC[C@@H]3[C@@H]2CC[C@]2(C)C(=O)CC[C@@H]32)C1,8.9,1.1,483.0*,0.0
COc1ccc(S(=O)(=O)Cc2ccc(C(=O)N3CCC4(CC3)OCCO4)o2)cc1,112.5*,2.7,9.5,0.1

# Screens as filed in PubChem BioAssay.
